Assay results taken from PMC3517121 (Chembiochem : a European journal of chemical biology, 2011).
Where two headings read alike, the source gives them in different places.

Tests used:
Solubility in water = assay type: physicochemical; details: qualitative statement
[1] = Molar absorption coefficient; assay type: physicochemical
Method in brief: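 Test cross-linker concentration fixed by 1H NMR in DMSO-d6 with a known concentration of 1,2-dichloroethane, comparing the DCE methylene signal with the cross-linker α-methylene signal. The NMR solution was then diluted in DMSO or in 10 mM phosphate buffer pH 7.0, and UV-Vis spectra were recorded to calculate the molar absorption coefficient.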

[2] = cited from earlier work

Compound: CC(=O)Nc1ccc(N=Nc2ccc(-c3ccc(N=Nc4ccc(NC(C)=O)cc4)cc3)cc2)cc1 [BPDB(r), 4,4’-bis(4-acetamidophenyl)diazenylbiphenyl]
- solubility in water (Solubility in water): not soluble in water

Compound: O=C(CCl)Nc1ccc(N=Nc2ccc(-c3ccc(N=Nc4ccc(NC(=O)CCl)cc4)cc3)cc2)cc1 [BPDB, 4,4’-bis(4-(2-chloroacetamido)phenyl)diazenylbiphenyl]
- molar absorption coefficient ([1]; at 400 nm in DMSO): 60,000 M^-1cm^-1

Compound: O=C(CCl)Nc1ccc(N=Nc2ccc(-c3ccc(N=Nc4ccc(NC(=O)CCl)cc4)cc3S(=O)(=O)O)c(S(=O)(=O)O)c2)cc1 [BPDBS, 4,4’-bis(4-(2-chloroacetamido)phenyl)diazenylbiphenyl-2,2’-disulfonate]
- solubility in water (Solubility in water): water-soluble
- molar absorption coefficient ([1]; at 360 nm in sodium phosphate buffer, pH 7.0): 45,000 M^-1cm^-1
- molar absorption coefficient ([1]; at 380 nm in DMSO): 52,000 M^-1cm^-1

Compound: O=C(CCl)Nc1ccc(N=Nc2ccc(NC(=O)CCl)c(S(=O)(=O)O)c2)cc1S(=O)(=O)O [BSBCA, 3,3’-bis(sulfonato)-4,4’-bis(chloroacetamide)azobenzene]
- molar absorption coefficient [2]: 27,000 M^-1 cm^-1
